Holding throughout (assay type): functional
Assay [1] concerns HepG2. As to the kind of experiment: Viability of human HepG2 cells at 15 uM relative to control by MTT assay. The note with it: read-out: Survival. In a few lines:
(§1)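 HepG2 cells seeded 50000/well in complete DMEM and grown overnight at 37 °C. They were then exposed for 20 h to drug in DMEM with 0.8% BSA and rinsed. Cells were kept in dark with no illumination, then incubated 24 h at 37 °C. MTT 0.5 mg/mL was given for 2 h and solubilised in 70% 2-propanol/0.1 M HCl, with A570 read. Viability is relative to untreated cells (100%), 3 wells/condition, 3-8 experiments, mean ± standard error.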
A general note: Tetrazolium assays rely on reduction of a dye to a coloured formazan, in cell work by metabolically active cells.

Assay [2] deals with HepG2. As to the kind of experiment: Viability of human HepG2 cells in presence of 7.5 J/cm2 light at 1 uM relative to control by MTT assay. Particulars: HepG2, light or radiation study, read-out: Survival. In a few lines: (§2)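 HepG2 cells were plated 50000/well, grown overnight, then loaded 20 h with drug in DMEM/0.8% BSA. After rinsing into complete DMEM they were irradiated with a 670 nm laser at 20 mW/cm2 fluence rate. They were then incubated 24 h at 37 °C, given MTT 0.5 mg/mL for 2 h, solubilised in acidified 2-propanol, and A570 was read. Viability is versus untreated cells (100%), 3 wells/condition, 3-8 experiments, mean ± standard error.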

For assay [3], the system named is HepG2. As to the kind of experiment: Viability of human HepG2 cells at 30 uM relative to control by MTT assay. The note with it: read-out: Survival. The procedure, abridged:
as §1

For assay [4], the system named is HepG2. As to the kind of experiment: Viability of human HepG2 cells at 1 uM relative to control by MTT assay. Particulars: read-out: Survival. The procedure, abridged:
as §1

Assay [5] relates to HepG2. As to the kind of experiment: Viability of human HepG2 cells at 5 uM relative to control by MTT assay. Particulars: read-out: Survival. In a few lines: as §1
The subject of assay [6] is HepG2. As to the kind of experiment: Viability of human HepG2 cells in presence of 5 J/cm2 light at 1 uM relative to control by MTT assay. The note with it: HepG2, light or radiation study, read-out: Survival. In a few lines:
as §2

For assay [7], the system named is HepG2. As to the kind of experiment: Viability of human HepG2 cells in presence of 5 J/cm2 light at 5 uM relative to control by MTT assay. The note with it: HepG2, light or radiation study, read-out: Survival. The procedure, abridged: as §2
Assay [8] has as its system HepG2. As to the kind of experiment: Viability of human HepG2 cells in presence of 1 J/cm2 light at 15 uM relative to control by MTT assay. The note with it: HepG2, light or radiation study, read-out: Survival. The procedure, abridged:
as §2

Assay [9] concerns HepG2. As to the kind of experiment: Viability of human HepG2 cells in presence of 1 J/cm2 light at 5 uM relative to control by MTT assay. The note with it: HepG2, light or radiation study, read-out: Survival. In a few lines:
as §2

Assay [10] relates to HepG2. As to the kind of experiment: Viability of human HepG2 cells in presence of 7.5 J/cm2 light at 5 uM relative to control by MTT assay. The note with it: HepG2, light or radiation study, read-out: Survival. In a few lines:
as §2

The test system of assay [11] is HepG2. As to the kind of experiment: Viability of human HepG2 cells in presence of 1 J/cm2 light at 30 uM relative to control by MTT assay. The note with it: HepG2, light or radiation study, read-out: Survival. The procedure, abridged:
as §2

For assay [12], the system named is HepG2. As to the kind of experiment: Viability of human HepG2 cells in presence of 7.5 J/cm2 light at 15 uM relative to control by MTT assay. Particulars: HepG2, light or radiation study, read-out: Survival. The procedure, abridged:
as §2

Assay [13] has as its system HepG2. As to the kind of experiment: Viability of human HepG2 cells in presence of 5 J/cm2 light at 15 uM relative to control by MTT assay. Particulars: HepG2, light or radiation study, read-out: Survival. In a few lines: as §2
For assay [14], the system named is HepG2. As to the kind of experiment: Viability of human HepG2 cells in presence of 5 J/cm2 light at 30 uM relative to control by MTT assay. The note with it: HepG2, light or radiation study, read-out: Survival. The procedure, abridged:
as §2

For assay [15], the system named is HepG2. As to the kind of experiment: Viability of human HepG2 cells in presence of 1 J/cm2 light at 1 uM relative to control by MTT assay. Particulars: HepG2, light or radiation study, read-out: Survival. In a few lines:
as §2

The subject of assay [16] is HepG2. As to the kind of experiment: Viability of human HepG2 cells in presence of 7.5 J/cm2 light at 30 uM relative to control by MTT assay. The note with it: HepG2, light or radiation study, read-out: Survival. In a few lines:
as §2

Structures are written as SMILES.

Take `C=Cc1c(C)c2cc3[nH]c(c4c5nc(cc6nc(cc1[nH]2)C(C)=C6CC)C(C)=C5C(=O)C4)[C@@](C)(CCC(=O)NCC(=O)N[C@@H](CC(=O)O)C(=O)N[C@@H](CCC(=O)O)C(=O)N[C@H](C(=O)N[C@@H](CC(=O)O)C(=O)NCC(=O)N[C@@H](CO)C(=O)NCC(=O)N[C@@H](CCCCNC(=O)CCCN(C)c1ccc(/N=N/c2ccc4nc5ccc(N(CC)CC)cc5[n+](-c5ccccc5)c4c2)cc1)C(=O)O)C(C)C)C3(C)C`: the viability at 15 µM was 108% with HepG2 [1], 56% in the assay with HepG2 [8], 5% with HepG2 [12] and 11% in the assay on HepG2 [13]. Also, the viability at 1 µM in the assay on HepG2 [2] amounted to 6%; in the assay on HepG2 [4], 106%; in the assay on HepG2 [6] it was 58%; in the assay with HepG2 [15] it was 90%. In addition, the viability at 30 µM with HepG2 [3] was found to be 117%; with HepG2 [11] it was 41%; in the assay on HepG2 [14], 7%; in the assay on HepG2 [16], 4%. Further, the viability at 5 µM worked out at 105% with HepG2 [5], 20% in the assay with HepG2 [7], 86% with HepG2 [9] and 4% with HepG2 [10].
